MC4R antagonist = antagonists of human melanocortin 4 receptor (MC4R); P32245; MC4R-expressing cells, MTII-stimulated cAMP, LANCE TR-FRET; actives 0.48% (n = 360,000); inhibition, % at 6.5 µM;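 active means inhibition above its plate's cutoff, the mean of tested wells on that plate plus 3 SD, cut at about 29% in these data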;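 further: 0% = Melanotan II alone and 100% = Melanotan II plus saturating MCL0020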
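Assay system: U2OS-MC4R stable cell line; Also added: Melanotan II; Technique: Eu-cAMP/anti-cAMP TR-FRET, emission 671 nm; Times: 30-min compound, 1-h challenge, 1-h detection, room temperature.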
MC4R ag barr = agonists of human melanocortin 4 receptor (MC4R) beta-arrestin; activation, % at 8.9 µM; P32245; U2OS MC4R beta-arrestin complementation, luminescence; percent of melanotan II response, DMSO zero; actives 0.98% (n = 360,000);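 active means activation above a per-plate cutoff, the mean activation of sample wells on that plate plus 3 SD, cut at about 8% in these data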
SMARCA2 act = increases SMARCA2 function in MMTV reporter cells; MG213 cells, MMTV-luciferase reporter, dexamethasone, overnight; activation, % at 9.1 µM; actives 1% (n = 370,000); AID 652017; in the data active means activation above about 7.8%;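 further: 0% = vehicle wells and 100% = reference activator wells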
F508del corr = CFTR F508del correction in bronchial cells; CFBE cells, YFP halide quenching; stimulated with forskolin plus potentiator P3; % fluorescence drop versus neutral controls; activity (quench increase), % at 7.58 µM; actives 0.36% (n = 350,000);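 active means mean added fluorescence quench of at least 8% versus neutral control, with both replicates also reaching 8%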;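 further: cells transiently co-express mutant CFTR-F508del with the halide-sensitive YFP; corrector assay measuring rescue of mutant channel to the surface after 24 h compound exposure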
MC4R barr ag = human MC4R beta-arrestin agonism confirmation; shares compounds with MC4R ag barr; U2OS MC4R beta-arrestin recruitment, luminescence; scaled DMSO 0%, Melanotan II 100%; activation, % at 8.9 µM; actives 31% (n = 2,400); AID 602192;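 active means mean activation across replicates above the hit cutoff set in the earlier primary screen, cut at about 8% in these data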
MOR-DOR barr ag = counter-screen for MC4R agonists: agonists of mu-delta opioid heterodimer; shares compounds with MC4R ag barr; activation, % at 9.2 µM; actives 5.8% (n = 2,400); U2OS PathHunter beta-arrestin, beta-gal luminescence; percent of deltorphin B response, DMSO zero;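 active means mean activation across replicates exceeds the hit threshold derived in the earlier primary screen, cut at about 18% in these data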;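 further: 100% = deltorphin B at 0.9 µM final and 0% = DMSO alone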
* hit, by the source's call; . = no result shown. Compounds with a hit are over-represented: about 2.1% of the library has one in this group of screens.

SMILES	MC4R antagonist	MC4R ag barr	SMARCA2 act	F508del corr	MC4R barr ag	MOR-DOR barr ag
Cc1ccc(CNC(=O)c2ccc(COc3ccccc3)cc2)cc1	-1	13*	-1	.	-1	4
Cc1ccccc1/C=N/NC(=O)c1sccc1C	-2	-2	1	.	.	.
COc1ccc2cc(-c3cc(C(=O)OCC(=O)Nc4c(C)n(C)n(-c5ccccc5)c4=O)c4ccccc4n3)ccc2c1	0	21*	5	.	5	3
C/C(=N\Nc1nncc2ccccc12)c1cccc(OC(F)F)c1	7	17*	4	-1	0	6
COc1ccc(S(=O)(=O)N[C@H]2CC[C@H](CCNC(=O)Cc3ccccn3)O[C@H]2CO)cc1	.	.	.	-1	.	.
CNC(=S)Nc1ccc(OC)c(OC)c1	-1	-2	5	.	.	.
Cn1cc(C(N)=O)c2ccccc21	8	1	1	-1	.	.
N#C/C(=C\c1cn(Cc2cccc(F)c2)c2ccccc12)C(=O)NCc1ccco1	-1	31*	-2	.	6	2
CCNC(=O)[C@H]1[C@H](CO)[C@H]2Cn3c(ccc(-c4ccccc4)c3=O)[C@H]2N1Cc1ccccn1	.	.	.	-2	.	.
CCCCCCCCNS(=O)(=O)CCNCCc1ccccc1	4	10.0*	4	-2	16*	6
C[C@@H]1CN([C@@H](C)CO)C(=O)c2cc(NC(=O)CCN3CCOCC3)ccc2O[C@@H]1CN(C)S(=O)(=O)c1cccs1	.	.	.	-1	.	.
COC(=O)C[C@H]1C[C@H]2c3cc(NC(=O)Nc4ccc(C(F)(F)F)cc4)ccc3O[C@H]2[C@H](CO)O1	.	.	.	2	.	.
Cc1ccccc1Cn1cc(NC(=O)c2nn(C)cc2Cl)cn1	2	-1	-1	-4	.	.
CN(C)c1ccc(NC(=O)/C=C/c2c(Cl)cccc2Cl)cc1	13	10*	0	-4	-1	5
CS(=O)(=O)Nc1ccc2c(c1)[C@@H]1C[C@@H](CC(=O)N3CCCCC3)O[C@@H](CO)[C@@H]1O2	.	.	.	1	.	.
CCCC#Cc1cnc2c(c1)C(=O)N([C@H](C)CO)C[C@H](C)[C@@H](CN(C)C(=O)Nc1c(C)noc1C)O2	.	.	.	0	.	.
O=C(Nc1ccccc1)C(c1ccccc1)c1ccccc1	12	0	-1	-1	.	.
COc1cccc(N2CCN(C(=O)CNC(=O)c3sc4ccccc4c3Cl)CC2)c1	-4	70*	-1	-6	3	3
COc1ccc(-c2sc3ccc(N4CCOCC4)cc3c2C#Cc2ccsc2)cc1	5	-1	3	0	.	.
CCOc1ccccc1CNC(=O)C1CCN(c2nnc(C)c3c(C)n(-c4ccc(C)cc4)nc23)CC1	3	10*	-3	1	4	9
COCCNC(=O)[C@@H]1[C@@H](CO)[C@@H]2Cn3c(ccc(-c4ccc(F)cc4)c3=O)[C@H]1N2C	.	.	.	-1	.	.
CCOC(=O)c1ccc(Nc2nc(C)nc3c2nnn3Cc2ccccc2)cc1	4	20*	-1	-1	3	6
CCOc1ccc(-c2nnn(CC(=O)Nc3cc(OC)cc(OC)c3)n2)cc1OCC	-2	11*	-3	4	4	7
Cc1ccc2nc(-c3cccc(NS(C)(=O)=O)c3)cc(-c3ccccc3)c2c1	0	11*	-1	0	7	3
COc1cccc2cc(-c3nnc(SCC(=O)Nc4cc(C(F)(F)F)ccc4Cl)n3N)oc12	0	21*	-2	.	1	6
SMILES	MC4R antagonist	MC4R ag barr	SMARCA2 act	F508del corr	MC4R barr ag	MOR-DOR barr ag
C[C@H](CO)N1C[C@H](C)[C@H](CN(C)C(=O)Nc2cccc3ccccc23)Oc2c(NS(=O)(=O)c3ccc(Cl)cc3)cccc2C1=O	.	.	.	-1	.	.
O=C(COc1ccccc1[N+](=O)[O-])Nc1ccc2c(c1)CCC2	2	13*	1	-2	2	3
COc1cccc2sc(N(CCCN(C)C)C(=O)c3sc4ccccc4c3Cl)nc12	-11	17*	0	2	20*	24*
COc1cc(C(=O)OCC(=O)Nc2cc(C)on2)ccc1OCc1ccccc1Cl	16	18*	1	.	3	2
CCOC(=O)/C(C#N)=C(C)/C=C1\Sc2ccccc2N1CC	-16	18*	-1	-2	15*	2
COc1ccccc1CCNC(=O)C1CCN(c2nnc(C)c3c(C)n(-c4ccc(C)cc4)nc23)CC1	13	10*	-2	3	3	3
CSc1cc(-c2ccccc2)n(C)c(=O)c1C#N	-4	12*	-2	-2	1	3
COc1ccccc1-c1cnc2c(c1)C(=O)N([C@@H](C)CO)C[C@H](C)[C@H](CN(C)Cc1cccc(F)c1)O2	.	.	.	-1	.	.
C[C@@H]1CN([C@@H](C)CO)C(=O)c2cccc(NC(=O)c3cnccn3)c2O[C@@H]1CN(C)CC1CCCCC1	.	.	.	-1	.	.
Cc1noc(C)c1NC(=O)N(C)C[C@H]1Oc2ccc(NC(=O)CCN3CCOCC3)cc2CC(=O)N([C@H](C)CO)C[C@@H]1C	.	.	.	-3	.	.
COc1ccc2cc3cc(C(=O)Nc4ccc5c(c4)OCCO5)oc3nc2c1	-7	43*	-6	.	8	6
O=C(O)c1cccc(-n2cccc2/C=C2\NC(=O)N(Cc3ccc(F)cc3)C2=O)c1	-3	0	-2	-1	.	.
C[C@@H]1CN([C@@H](C)CO)C(=O)c2cc(NS(=O)(=O)c3ccccc3)ccc2O[C@@H](C)CCCCO[C@H]1CN(C)C	.	.	.	-1	.	.
C(=C\c1ccco1)/C1=NN(c2ccccc2)C(c2ccco2)C1 (configuration not stated)	2	-1	.	.	.	.
O=C(C[C@H]1C=C[C@@H](NC(=O)Nc2cc(F)ccc2F)[C@H](CO)O1)NCc1ccc2c(c1)OCO2	.	.	.	-2	.	.
CCCNC(=O)c1c(O)c2c([nH]c1=O)CCCC2	1	-1	3	1	.	.
CCOc1ccccc1NC(=O)Cn1nnc(-c2ccc(OCC)c(OCC)c2)n1	-1	9.7*	6	2	3	4
O=C(O)CCCCCN1C(=O)/C(=C\c2cn(-c3ccccc3)nc2-c2cccs2)SC1=S	16	26*	-5	4	10.0*	3
O=C(c1ccccc1)c1ccc2c(c1)OCCOCCOCCO2	18	1	-4	0	.	.
Cc1nn(C)cc1NC(=O)C[C@@H]1CC[C@H]2[C@@H](COc3ccc(NC(=O)Nc4cccc(Cl)c4)cc3C(=O)N2C)O1	.	.	.	5	.	.

Screening results: PubChem BioAssay, several laboratories
